Measurements from ChEMBL document CHEMBL2046280, “Discovery of the novel potent and selective FLT3 inhibitor 1-{5-[7-(3- morpholinopropoxy)quinazolin-4-ylthio]-[1,3,4]thiadiazol-2-yl}-3-p-tolylurea and its anti-acute myeloid leukemia (AML) activities in vitro and in vivo” (J Med Chem, 2012).
Activity calls are given as the source filed them. The calls are words filed in the database; no cut-off is given here.

Legend:
[1] = biological target: Tyrosine-protein kinase Lck (Homo sapiens, UniProt P06239); assay: Inhibition of human Lck
Sequence of Tyrosine-protein kinase Lck (P06239 whole entry): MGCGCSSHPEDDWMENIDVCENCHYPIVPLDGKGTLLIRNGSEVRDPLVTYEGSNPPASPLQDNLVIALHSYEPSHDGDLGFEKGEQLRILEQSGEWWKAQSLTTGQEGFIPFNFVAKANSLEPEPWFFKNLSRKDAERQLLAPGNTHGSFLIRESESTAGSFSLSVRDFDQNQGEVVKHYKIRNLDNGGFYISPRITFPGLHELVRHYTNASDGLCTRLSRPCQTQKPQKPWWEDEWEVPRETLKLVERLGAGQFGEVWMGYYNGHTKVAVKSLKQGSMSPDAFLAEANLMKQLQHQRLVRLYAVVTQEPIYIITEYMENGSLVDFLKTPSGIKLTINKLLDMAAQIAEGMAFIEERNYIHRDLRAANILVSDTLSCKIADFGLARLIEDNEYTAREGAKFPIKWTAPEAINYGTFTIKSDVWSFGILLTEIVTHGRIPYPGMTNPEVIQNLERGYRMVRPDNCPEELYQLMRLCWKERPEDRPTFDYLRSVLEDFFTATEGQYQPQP

Mus musculus = assay: Toxicity in NOD-SCID mouse bearing human MV4-11 cells assessed as change in body weight at 20 to 100 mg/kg, ip administered qd for 21 days; format: organism-based; set-up: dose 20-100 mg/kg, route intraperitoneal; settings: in vivo, 504 h
How it was run: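 Female NOD-SCID mice (6−7 weeks old) received s.c. hind-flank injections of MV4-11 cells (100 μL of a 1 × 10⁸/mL suspension in serum-free medium). At 300−500 mm³, the mice were randomized into 4 groups of 6. They were dosed ip once daily for 21 days with 20, 40 or 100 mg/kg/d or vehicle (25% PEG400 plus 5% DMSO, 5 mL/kg). Body weight and signs of toxicity were followed throughout.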

MV4-11 [2] = assay: Cytotoxicity against FLT3-dependent human MV4-11 cells after 72 hrs by MTT assay; format: functional, cell-based; settings: MV4-11, 72 h
How it was run: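 Leukemia cells at 1−4 × 10⁴ per well were exposed to increasing inhibitor concentrations for 72 h at 37 °C. MTT was then added for 2−4 h, and cells were lysed with 20% acidified SDS. OD read at 570 nm. Viability relative to 0.1% DMSO controls; triplicate. MV4-11 grown in IMDM, others in RPMI 1640 or DMEM with 10% FBS.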

Jurkat = assay: Cytotoxicity against human Jurkat cells after 72 hrs by MTT assay
[3] = biological target: Tyrosine-protein kinase JAK3 (Homo sapiens, UniProt P52333); assay: Inhibition of human JAK3
[4] = biological target: Insulin-like growth factor 1 receptor (Homo sapiens, UniProt P08069); assay: Inhibition of human IGF-1R
Sequence of Insulin-like growth factor 1 receptor (P08069 31-736 limits assumed): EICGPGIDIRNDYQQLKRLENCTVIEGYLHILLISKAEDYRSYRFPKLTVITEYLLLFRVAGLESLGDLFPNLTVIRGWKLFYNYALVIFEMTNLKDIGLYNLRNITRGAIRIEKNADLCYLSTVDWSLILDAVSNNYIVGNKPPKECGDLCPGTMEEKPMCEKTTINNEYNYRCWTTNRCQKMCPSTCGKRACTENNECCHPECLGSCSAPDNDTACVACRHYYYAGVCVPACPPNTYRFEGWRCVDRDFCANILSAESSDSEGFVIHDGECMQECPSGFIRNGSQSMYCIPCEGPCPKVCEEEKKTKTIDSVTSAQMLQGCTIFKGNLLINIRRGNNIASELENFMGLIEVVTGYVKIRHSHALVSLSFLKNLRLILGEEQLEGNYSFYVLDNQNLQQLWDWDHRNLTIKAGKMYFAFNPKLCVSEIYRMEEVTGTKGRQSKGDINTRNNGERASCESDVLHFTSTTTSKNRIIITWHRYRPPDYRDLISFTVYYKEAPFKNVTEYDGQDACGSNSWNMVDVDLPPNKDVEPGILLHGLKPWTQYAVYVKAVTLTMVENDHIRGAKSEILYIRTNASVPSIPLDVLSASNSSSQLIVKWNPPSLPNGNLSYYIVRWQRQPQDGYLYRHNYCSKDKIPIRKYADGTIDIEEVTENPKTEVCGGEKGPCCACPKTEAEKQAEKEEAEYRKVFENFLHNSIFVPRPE
Sequence of Insulin-like growth factor 1 receptor (P08069 741-1367 limits assumed): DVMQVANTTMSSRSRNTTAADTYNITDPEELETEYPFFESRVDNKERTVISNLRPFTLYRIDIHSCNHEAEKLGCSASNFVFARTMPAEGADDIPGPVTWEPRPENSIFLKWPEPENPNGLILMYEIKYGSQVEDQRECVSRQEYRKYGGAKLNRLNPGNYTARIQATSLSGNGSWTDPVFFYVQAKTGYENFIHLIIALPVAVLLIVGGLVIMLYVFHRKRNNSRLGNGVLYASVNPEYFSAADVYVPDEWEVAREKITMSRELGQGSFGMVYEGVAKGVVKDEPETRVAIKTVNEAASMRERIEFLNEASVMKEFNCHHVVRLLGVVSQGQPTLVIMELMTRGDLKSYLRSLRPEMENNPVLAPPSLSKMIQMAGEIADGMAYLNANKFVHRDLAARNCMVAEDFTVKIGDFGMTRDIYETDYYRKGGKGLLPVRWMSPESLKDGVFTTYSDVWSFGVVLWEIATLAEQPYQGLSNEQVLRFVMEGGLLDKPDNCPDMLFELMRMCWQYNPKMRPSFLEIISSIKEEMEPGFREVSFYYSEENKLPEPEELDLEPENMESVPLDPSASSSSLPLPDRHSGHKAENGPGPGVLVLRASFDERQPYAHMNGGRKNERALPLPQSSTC

A-431 = assay: Cytotoxicity against human A431 cells after 72 hrs by MTT assay; settings: A-431, 72 h
[5] = Cytotoxicity against human H820 cells after 72 hrs by MTT assay; settings: NCI-H820, 72 h
NCI-H292 = assay: Cytotoxicity against human NCI-H292 cells after 72 hrs by MTT assay; settings: NCI-H292, 72 h
SH-SY5Y = assay: Cytotoxicity against human SH-SY5Y cells after 72 hrs by MTT assay
MV4-11 [6] = assay: Antitumor activity against human MV4-11 cells xenografted in NOD-SCID mouse assessed as tumor mitotic index at 20 mg/kg, ip administered qd for 21 days measured after 2 to 3 days of last dose by Ki67 staining-based immunohistochemical analysis; format: functional, organism-based; set-up: dose 20 mg/kg
How it was run: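 NOD-SCID mice bearing MV4-11 tumours received 20 mg/kg/d ip and were sacrificed at set times after dosing. Tumours were formalin-fixed and paraffin-embedded, and 4−8 μm sections were cut. Proliferation by Ki67 immunostaining, apoptosis by TUNEL staining, tissue by hematoxylin staining; light-microscope imaging.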

PC-3 = assay: Cytotoxicity against human PC3 cells after 72 hrs by MTT assay; settings: PC-3, 72 h
[7] = biological target: Vascular endothelial growth factor receptor 1 (Homo sapiens, UniProt P17948); assay: Inhibition of human FLT1
Sequence of Vascular endothelial growth factor receptor 1 (P17948 whole entry): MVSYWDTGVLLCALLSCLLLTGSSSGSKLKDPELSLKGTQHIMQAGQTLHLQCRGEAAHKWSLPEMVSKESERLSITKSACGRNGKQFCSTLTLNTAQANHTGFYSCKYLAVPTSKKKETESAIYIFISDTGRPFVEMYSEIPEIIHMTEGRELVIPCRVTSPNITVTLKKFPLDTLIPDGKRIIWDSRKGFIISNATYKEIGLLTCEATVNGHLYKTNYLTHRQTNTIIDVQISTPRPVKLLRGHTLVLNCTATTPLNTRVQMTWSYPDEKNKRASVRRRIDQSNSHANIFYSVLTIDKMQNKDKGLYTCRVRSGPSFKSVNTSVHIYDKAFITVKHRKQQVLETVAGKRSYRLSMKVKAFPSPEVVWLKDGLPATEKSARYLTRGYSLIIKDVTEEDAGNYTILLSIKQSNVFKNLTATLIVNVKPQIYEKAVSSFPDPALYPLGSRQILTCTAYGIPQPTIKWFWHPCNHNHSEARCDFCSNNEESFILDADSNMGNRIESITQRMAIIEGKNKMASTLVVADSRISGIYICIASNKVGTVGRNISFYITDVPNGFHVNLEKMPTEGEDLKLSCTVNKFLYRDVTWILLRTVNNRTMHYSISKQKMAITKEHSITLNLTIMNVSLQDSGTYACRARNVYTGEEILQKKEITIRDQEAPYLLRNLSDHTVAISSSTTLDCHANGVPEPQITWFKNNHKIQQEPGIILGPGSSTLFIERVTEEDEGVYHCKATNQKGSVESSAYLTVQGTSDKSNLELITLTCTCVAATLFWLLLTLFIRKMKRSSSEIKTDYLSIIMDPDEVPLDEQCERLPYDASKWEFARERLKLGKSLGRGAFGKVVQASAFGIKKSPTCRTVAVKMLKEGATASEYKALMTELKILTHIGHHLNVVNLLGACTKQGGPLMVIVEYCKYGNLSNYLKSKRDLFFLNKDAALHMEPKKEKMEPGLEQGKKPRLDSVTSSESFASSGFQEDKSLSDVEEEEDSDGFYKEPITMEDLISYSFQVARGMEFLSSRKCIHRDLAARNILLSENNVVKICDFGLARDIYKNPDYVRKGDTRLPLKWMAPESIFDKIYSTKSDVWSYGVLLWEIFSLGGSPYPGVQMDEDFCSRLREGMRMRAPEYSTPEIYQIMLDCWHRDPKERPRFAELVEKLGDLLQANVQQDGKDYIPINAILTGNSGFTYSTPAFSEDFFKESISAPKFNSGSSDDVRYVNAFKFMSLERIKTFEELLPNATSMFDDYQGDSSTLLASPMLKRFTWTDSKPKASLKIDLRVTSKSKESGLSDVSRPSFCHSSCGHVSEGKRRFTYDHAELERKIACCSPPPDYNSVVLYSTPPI

MV4-11 [8] = assay: Antitumor activity against human MV4-11 cells xenografted in NOD-SCID mouse assessed as tumor growth inhibition at 100 mg/kg, ip once daily for 21 days measured every 3 days relative to control; format: functional; settings: MV4-11, ip, route intraperitoneal, read-out: GI
How it was run: (§1)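 Female NOD-SCID mice, 6−7 weeks old, received 100 μL of MV4-11 cells (1 × 10⁸/mL in serum-free medium) s.c. in the hind flank. At 300−500 mm³ tumours, mice were randomized (6 per group). Drug was dissolved in 25% (v/v) PEG400 plus 5% DMSO and given ip once daily at 5 mL/kg. Calipers every 3 days; volume = a × b²/2.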

[9] = Cytotoxicity against human SK cells after 72 hrs by MTT assay
K562 = assay: Cytotoxicity against human K562 cells after 72 hrs by MTT assay; settings: K562, 72 h
NCI-H2228 = assay: Cytotoxicity against human NCI-H2228 cells after 72 hrs by MTT assay; settings: NCI-H2228, 72 h
[10] = biological target: Vascular endothelial growth factor receptor 2 (Homo sapiens, UniProt P35968); assay: Inhibition of human KDR
HCT-116 = assay: Cytotoxicity against FLT3-independent human HCT116 cells after 72 hrs by MTT assay; format: functional, cell-based; settings: HCT-116, 72 h
How it was run: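 Adherent lines at 2−5 × 10³ cells/well were allowed to settle 24 h, then the medium was replaced with serial inhibitor dilutions for 72 h. MTT was added for 2−4 h, followed by dissolution in 100% DMSO. OD read at 570 nm. Viability relative to 0.1% DMSO controls; triplicate. Grown in RPMI 1640 or DMEM with 10% FBS, 5% CO₂, 37 °C.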

[11] = biological target: Mast/stem cell growth factor receptor Kit (Homo sapiens, UniProt P10721); assay: Inhibition of human c-kit
MV4-11 [12] = assay: Antitumor activity against human MV4-11 cells xenografted in NOD-SCID mouse assessed as tumor growth regression at 100 mg/kg, ip once daily for 21 days measured every 3 days; format: functional, organism-based; set-up: dose 100 mg/kg; how it was run: as §1
Ramos = assay: Cytotoxicity against human Ramos cells after 72 hrs by MTT assay
MDA-MB-231 = assay: Cytotoxicity against human MDA-MB-231 cells after 72 hrs by MTT assay; settings: MDA-MB-231, 72 h
SW480 = assay: Cytotoxicity against human SW480 cells after 72 hrs by MTT assay; settings: SW480, 72 h
[13] = biological target: Platelet-derived growth factor receptor alpha (Homo sapiens, UniProt P16234); assay: Inhibition of human PDGFRalpha
KARPAS-299 = assay: Cytotoxicity against human KARPAS299 cells after 72 hrs by MTT assay; settings: KARPAS-299, 72 h
Aurora kinase A = Aurora kinase A (Homo sapiens, UniProt O14965); assay: Inhibition of human Aurora A
Sequence of Aurora kinase A (O14965 whole entry): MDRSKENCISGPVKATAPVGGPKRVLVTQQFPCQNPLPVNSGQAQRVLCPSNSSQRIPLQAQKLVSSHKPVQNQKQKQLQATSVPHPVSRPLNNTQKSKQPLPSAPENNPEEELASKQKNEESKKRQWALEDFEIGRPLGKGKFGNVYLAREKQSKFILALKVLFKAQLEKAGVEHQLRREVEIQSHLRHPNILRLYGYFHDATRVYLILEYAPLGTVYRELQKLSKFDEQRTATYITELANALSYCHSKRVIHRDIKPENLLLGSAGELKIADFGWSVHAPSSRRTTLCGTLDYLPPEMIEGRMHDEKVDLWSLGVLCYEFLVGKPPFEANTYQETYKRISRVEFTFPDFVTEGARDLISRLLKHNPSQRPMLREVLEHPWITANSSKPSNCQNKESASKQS

[14] = biological target: Serine/threonine-protein kinase PLK1 (Homo sapiens, UniProt P53350); assay: Inhibition of human PLK1
[15] = biological target: Platelet-derived growth factor receptor beta (Homo sapiens, UniProt P09619); assay: Inhibition of human PDGFRbeta
Sequence of Platelet-derived growth factor receptor beta (P09619 whole entry): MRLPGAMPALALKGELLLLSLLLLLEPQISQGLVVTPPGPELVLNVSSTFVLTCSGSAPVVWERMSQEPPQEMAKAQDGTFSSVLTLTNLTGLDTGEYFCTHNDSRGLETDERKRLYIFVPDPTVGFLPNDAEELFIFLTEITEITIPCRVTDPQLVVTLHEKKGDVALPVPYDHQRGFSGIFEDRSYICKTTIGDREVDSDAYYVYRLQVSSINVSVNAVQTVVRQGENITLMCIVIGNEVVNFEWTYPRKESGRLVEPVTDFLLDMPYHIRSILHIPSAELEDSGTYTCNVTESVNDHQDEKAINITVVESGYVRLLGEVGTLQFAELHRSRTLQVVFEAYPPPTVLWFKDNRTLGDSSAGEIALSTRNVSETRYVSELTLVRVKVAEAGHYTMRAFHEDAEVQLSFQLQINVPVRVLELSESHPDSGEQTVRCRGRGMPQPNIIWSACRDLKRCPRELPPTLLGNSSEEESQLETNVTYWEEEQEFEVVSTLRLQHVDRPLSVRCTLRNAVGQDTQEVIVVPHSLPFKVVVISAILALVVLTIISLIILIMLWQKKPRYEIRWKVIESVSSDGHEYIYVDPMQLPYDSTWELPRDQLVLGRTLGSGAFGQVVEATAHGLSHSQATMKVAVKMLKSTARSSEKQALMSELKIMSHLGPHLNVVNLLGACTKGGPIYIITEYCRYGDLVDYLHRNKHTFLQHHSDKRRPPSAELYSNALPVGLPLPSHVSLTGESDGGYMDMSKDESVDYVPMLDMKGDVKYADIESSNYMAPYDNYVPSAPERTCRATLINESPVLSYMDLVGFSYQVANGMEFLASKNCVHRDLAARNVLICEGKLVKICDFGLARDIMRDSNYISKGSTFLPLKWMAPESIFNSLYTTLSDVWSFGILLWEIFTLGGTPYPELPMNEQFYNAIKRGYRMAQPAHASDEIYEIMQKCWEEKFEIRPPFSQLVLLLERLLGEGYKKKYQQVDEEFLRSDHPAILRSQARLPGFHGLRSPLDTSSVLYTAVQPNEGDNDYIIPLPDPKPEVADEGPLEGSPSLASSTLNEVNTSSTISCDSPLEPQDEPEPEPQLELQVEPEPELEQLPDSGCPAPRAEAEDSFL

SK-OV-3 = assay: Cytotoxicity against human SKOV3 cells after 72 hrs by MTT assay; settings: SK-OV-3, 72 h

Cc1ccc(NC(=O)Nc2nnc(Sc3ncnc4cc(OCCCN5CCOCC5)ccc34)s2)cc1
IC50 [1]: > 10 µM | Activity (Mus musculus): Non-toxic | IC50 (MV4-11 [2]): 0.006 µM | IC50 (Jurkat): 3.05 µM | IC50 [3]: > 10 µM | IC50 [4]: > 10 µM | IC50 (A-431): 8.91 µM | IC50 [5]: > 20 µM | IC50 (NCI-H292): 6.94 µM | IC50 (SH-SY5Y): > 20 µM | Activity (MV4-11 [6]): Active | IC50 (PC-3): 15.7 µM | IC50 [7]: > 1 µM | inhibition in vivo at 100 mg/kg (MV4-11 [8]): 115% | IC50 [9]: > 20 µM | IC50 (K562): 12.7 µM | IC50 (NCI-H2228): > 20 µM | IC50 [10]: > 10 µM | IC50 (HCT-116): > 10 µM | IC50 [11]: 6.8 µM | Activity (MV4-11 [12]): Active | IC50 (Ramos): 6.25 µM | IC50 (MDA-MB-231): > 20 µM | IC50 (SW480): 11.2 µM | IC50 [13]: > 10 µM | IC50 (KARPAS-299): > 20 µM | IC50 (Aurora kinase A): 1.5 µM | IC50 [14]: > 10 µM | IC50 [15]: > 10 µM | IC50 (SK-OV-3): > 20 µM
